We go through 24 compounds from ChEMBL document CHEMBL6083209, “Pyridazinone-based derivatives as anticancer agents endowed with anti-microbial activity: molecular design, synthesis, and biological investigation” (RSC Med Chem, 2024).

The term MIC denotes the smallest concentration in the dilution series that meets the test's criterion for growth inhibition. Low values mean greater potency, high ones weaker potency.

In brackets after ≈: the same amount, converted by molar mass. Activity calls are given as the source filed them.

In assay [1] the test system is Escherichia coli. Put plainly: Antimicrobial activity against Escherichia coli ATCC 25922 by broth microdilution method.
For assay [2], the system named is Candida albicans. Put plainly: Antimicrobial activity against Candida albicans ATCC 10231 by broth microdilution method.
The subject of assay [3] is Staphylococcus aureus. Put plainly: Antimicrobial activity against Staphylococcus aureus ATCC 29213 by broth microdilution method.
The subject of assay [4] is Staphylococcus aureus. Nature of the assay: Antimicrobial activity against Staphylococcus aureus. It is filed as functional.
Assay [5] deals with A549. Nature of the assay: Downregulation of Bcl-2 gene expression in human A549 cells by qRT-PCR analysis. It is filed as functional, cell-based. An outline of the steps: (§1)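 A549/ATCC cells treated, total RNA DNase-treated and checked by 260/280 ratio (1.8–2.1). Reverse transcription with oligo-dT and MuLV RT: 25 °C 10 min, 42 °C 1 h, 99 °C 5 min. qPCR of 40 cycles (95 °C 15 s, 55 °C 30 s, 72 °C 30 s) followed by melt curve. Relative expression by the 2−ΔΔCT method, mean ± SEM.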
(In general: Quantitative PCR measures a nucleic acid by following its amplification.)

Assay [6] can be described thus: Upregulation of p53 gene expression in human A549 cells assessed as fold increase by qRT-PCR analysis. In kind it is functional. In a few lines:
as §1

The nature of assay [7]: Upregulation of Bax gene expression in human A549 cells assessed as fold increase by qRT-PCR analysis. It is filed as functional. In a few lines: as §1

Turning to `O=c1ccc(-c2ccc(NC(=S)Nc3c(Cl)cc(Cl)cc3Cl)cc2)n[nH]1`, the values for the MIC in assay [1], in assay [2] and in assay [3] were 256 µg/mL (≈ 601 µM), 64 µg/mL (≈ 150 µM) and 128 µg/mL (≈ 301 µM), respectively.

Consider `O=C(NC(=S)Nc1ccc(/C=C/c2ccc(=O)[nH]n2)cc1)c1ccc(Cl)c(Cl)c1`, for which the minimum inhibitory concentration (MIC) in assay [1] turned out to be 1020 µg/mL (≈ 2300 µM); in assay [2], 512 µg/mL (≈ 1150 µM); in assay [3], 256 µg/mL (≈ 575 µM).

`N#Cc1ccc(Oc2cccc(NC(=O)Nc3ccc(Cl)c(C(F)(F)F)c3)c2)c(F)c1` returned an MIC in assay [4] of 0.5 µg/mL (≈ 1.11 µM).

As for `O=C(Nc1ccc(Br)cc1)Nc1ccc(-c2ccc(=O)[nH]n2)cc1`, the minimum inhibitory concentration (MIC) is more than 1020 µg/mL in assay [1], 512 µg/mL (≈ 1330 µM) in assay [2] and more than 1020 µg/mL in assay [3].

In the case of `O=C(NC(=S)Nc1ccc(-c2ccc(=O)[nH]n2)cc1)c1ccc(Cl)c(F)c1`, the minimal inhibitory concentration (MIC) is more than 1020 µg/mL in assay [1], 512 µg/mL (≈ 1270 µM) in assay [2] and more than 1020 µg/mL in assay [3].

`N#Cc1ccc(Oc2ccc3cccc(NC(=O)Nc4ccc(Cl)c(C(F)(F)F)c4)c3c2)cc1` registered a minimal inhibitory concentration (MIC) in assay [4] of 1 µg/mL (≈ 2.08 µM).

For `COc1cccc2c1C(=O)c1c(O)c3c(c(O)c1C2=O)C[C@@](O)(C(=O)CO)C[C@@H]3O[C@H]1C[C@H](N)[C@H](O)[C@H](C)O1` [DOXORUBICIN], the outcome in assay [5] was Active. The “fold change (FC)” value in assay [6] and in assay [7] was 3 throughout.

Consider `O=C(Nc1ccc2c(c1)OC(F)(F)O2)Nc1ccc(Cl)c(C(F)(F)F)c1`, for which 0.3 µg/mL (≈ 0.76 µM) was the least that counted as inhibitory in assay [4] (MIC).

In turn, `O=C(Nc1ccc(Oc2ccc(=O)[nH]n2)cc1)Nc1ccc(Cl)c(C(F)(F)F)c1` yielded an MIC in assay [4] of more than 128 µg/mL.

In the case of `O=C1CCC(c2ccc(NC(=S)NC(=O)c3ccc(Cl)cc3)cc2)=NN1`, the MIC was 256 µg/mL (≈ 662 µM) in assay [1], 512 µg/mL (≈ 1320 µM) in assay [2] and 512 µg/mL (≈ 1320 µM) in assay [3].

On to `O=c1ccc(-c2ccc(NS(=O)(=O)c3cccc(Br)c3)cc2)n[nH]1`, for which the MIC is 256 µg/mL (≈ 630 µM) in assay [1], 64 µg/mL (≈ 158 µM) in assay [2] and 512 µg/mL (≈ 1260 µM) in assay [3].

`O=c1ccc(-c2ccc(NC(=S)Nc3cccc(F)c3)cc2)n[nH]1`: the figures for the MIC in assay [1], in assay [2] and in assay [3] were more than 1020 µg/mL, 64 µg/mL (≈ 188 µM) and 512 µg/mL (≈ 1500 µM), respectively.

With `O=C1CCC(c2ccc(NC(=S)NC(=O)c3ccc([N+](=O)[O-])cc3)cc2)=NN1`, the minimal inhibitory concentration (MIC) was 256 µg/mL (≈ 644 µM) in assay [1], 512 µg/mL (≈ 1290 µM) in assay [2] and 512 µg/mL (≈ 1290 µM) in assay [3].

With `O=C(NC(=S)Nc1ccc(-c2ccc(=O)[nH]n2)cc1)c1ccc(Cl)c(Cl)c1`, the MIC in assay [1] was more than 1020 µg/mL; in assay [2], 512 µg/mL (≈ 1220 µM); in assay [3], more than 1020 µg/mL.

For `O=c1ccc(-c2ccc(NC(=S)Nc3ccc(Br)cc3)cc2)n[nH]1`, the MIC in assay [1] was determined as 512 µg/mL (≈ 1280 µM); in assay [2], 256 µg/mL (≈ 638 µM); in assay [3] it was 128 µg/mL (≈ 319 µM).

`O=c1ccc(-c2ccc(NC(=S)Nc3ccc(Cl)c(Cl)c3)cc2)n[nH]1`: the minimum inhibitory concentration (MIC) in assay [1] came to 512 µg/mL (≈ 1310 µM); in assay [2] it was 32 µg/mL (≈ 81.8 µM); in assay [3], 128 µg/mL (≈ 327 µM).

As for `O=C1CCC(c2ccc(NC(=S)NC(=O)c3ccccc3)cc2)=NN1`, the MIC came out at 256 µg/mL (≈ 726 µM) in assay [1], 512 µg/mL (≈ 1450 µM) in assay [2] and 512 µg/mL (≈ 1450 µM) in assay [3].

Regarding `O=c1ccc(/C=C/c2ccc(NC(=S)Nc3ccc(Cl)c(Cl)c3)cc2)n[nH]1`, the figures for the minimum inhibitory concentration (MIC) in assay [1], in assay [2] and in assay [3] were 512 µg/mL (≈ 1230 µM), 512 µg/mL (≈ 1230 µM) and 128 µg/mL (≈ 307 µM), respectively.

Consider `O=C(Nc1ccc(F)cc1)Nc1ccc(-c2ccc(=O)[nH]n2)cc1`, for which the MIC in assay [1] was 256 µg/mL (≈ 789 µM); in assay [2], more than 1020 µg/mL; in assay [3] it was 256 µg/mL (≈ 789 µM).

Turning to `O=c1ccc(-c2ccc(NS(=O)(=O)c3cccc(F)c3)cc2)n[nH]1`, the MIC was found to be 1020 µg/mL (≈ 2970 µM) in assay [1], 256 µg/mL (≈ 741 µM) in assay [2] and 512 µg/mL (≈ 1480 µM) in assay [3].

Turning to `O=C(NC(=S)Nc1ccc(-c2ccc(=O)[nH]n2)cc1)c1cccc(Br)c1`, the MIC in assay [1] is 256 µg/mL (≈ 596 µM); in assay [2] it was 512 µg/mL (≈ 1190 µM); in assay [3], 16 µg/mL (≈ 37.3 µM).

In the case of `O=c1ccc(-c2ccc(NS(=O)(=O)c3ccc(Cl)c(Cl)c3)cc2)n[nH]1`, the figures for the MIC in assay [1], in assay [2] and in assay [3] were 1020 µg/mL (≈ 2580 µM), 256 µg/mL (≈ 646 µM) and 512 µg/mL (≈ 1290 µM), respectively.

In the case of `O=C1CCC(c2ccc(NC(=S)NC(=O)c3ccc(Br)cc3)cc2)=NN1`, the values for the MIC in assay [1], in assay [2] and in assay [3] were 256 µg/mL (≈ 594 µM), 512 µg/mL (≈ 1190 µM) and 512 µg/mL (≈ 1190 µM), respectively.

As to `O=C(NC(=S)Nc1ccc(-c2ccc(=O)[nH]n2)cc1)c1cccc(F)c1`, the MIC in assay [1] came out at 256 µg/mL (≈ 695 µM); in assay [2] it was 512 µg/mL (≈ 1390 µM); in assay [3], 128 µg/mL (≈ 347 µM).
